What was measured:
Assay type in all cases: biochemical
[1] = target: single ATPase motor domain of chicken Myosin Va (Gallus gallus, UniProt Q02440); assay: enzyme-coupled steady-state actin-activated ATPase assay, single-headed myosin V
[2] = tested on: CHK1; assay: in vitro kinase assay CHK1; conditions: at 100 μM
[3] = tested on: PLK1; assay: in vitro kinase assay PLK1; conditions: at 100 μM
[4] = tested on: Abl kinase; assay: in vitro kinase assay Abl kinase; conditions: at 100 μM
[5] = tested on: p42 MAP kinase; assay: in vitro kinase assay p42 MAP kinase; conditions: at 100 μM
[6] = tested on: Casein kinase II; assay: in vitro kinase assay Casein kinase II; conditions: at 100 μM
[7] = tested on: Aurora kinase; assay: in vitro kinase assay Aurora kinase; conditions: at 100 μM
[8] = tested on: skeletal muscle myosin II; assay: in vitro ATPase assay myosin II
[9] = tested on: myosin VI; assay: in vitro ATPase assay myosin VI; conditions: at 50 μM
[10] = target: actomyosin V-ADP (Gallus gallus, UniProt Q02440); assay: MANT-ADP release from actomyosin V
Outline: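 Transient-kinetic measurement of MANT-ADP release from a preformed actomyosin V–ADP complex, using the fluorescent nucleotide analog. Release amplitudes are normalized and plotted against test compound concentration. Affinity comes from the best fit of that concentration dependence of the amplitudes.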

[11] = tested on: myosin V; assay: single MANT-ATP turnover measurements, myosin V without actin; conditions: absence of actin; data not shown

| Compound | mode of inhibition (effect on kcat and apparent KM for actin) ([1]; 12 μM MyoVin-1, various concentrations of actin) | increase in KI in presence of 0.1% triton X ([1]; 0.1% triton X in assay buffer vs without) | Ki ([1]; single-headed myosin V, steady-state actin-activated ATP hydrolysis) | inhibition of kinase [2] | inhibition of kinase [3] | inhibition of kinase [4] | inhibition of kinase [5] | inhibition of kinase [6] | inhibition of kinase [7] | inhibition of ATPase activity ([8]; at 50 μM) | inhibition of ATPase activity [9] | effect on ADP release ([10]; actomyosin V-ADP prepared by mixing with ATP) | effect on ADP release ([10]; actomyosin-ADP prepared by equilibrating actomyosin and ADP, data not shown) | effect on ATP binding and rate-limiting Pi release [11] | inhibition of ATPase activity ([8]; positive control, concentration not given) |
| --- | --- | --- | --- | --- | --- | --- | --- | --- | --- | --- | --- | --- | --- | --- | --- |
| O=C(O)c1cccc(SCc2cccc(Nc3ncc4c(-c5ccc(N6CCOCC6)cc5)[nH]nc4n3)c2)c1 [Compound 8] | uncompetitive inhibition | ~ 1.25 fold | ~6 µM | 5–10% | 5–10% | 5–10% | 5–10% | 5–10% | 5–10% | not observed any measurable inhibition | not observed any measurable inhibition | lowers the amplitude, but not the rate constant of ADP release | unaffected | unaffected |  |
| Cc1ccc2c(c1)C(=O)C1(O)CCN(c3ccccc3)C1=N2 (stereo not drawn) [blebbistatin, reference compound] |  |  |  |  |  |  |  |  |  |  |  |  |  |  | significantly inhibited |

Source: article PMC3063097 (Angewandte Chemie (International ed. in English), 2010)
